The IC50 is the concentration that gives 50% inhibition. Read a low IC50 as greater potency.

This passage reports IC50 results from ChEMBL document CHEMBL2390862, “Enmein-type diterpenoid analogs from natural kaurene-type oridonin: Synthesis and their antitumor biological evaluation” (Eur J Med Chem, 2013).

What all share (assay type): functional, cell-based
In one assay the test system is Bel-7402. Nature of the assay: Cytotoxicity against human Bel7402 cells after 72 hrs by MTT assay. The following applies: Bel-7402, 72 h. In outline:
(§1)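 K562, CaEs-17, Bel-7402 and MGC-803 cells in log phase seeded at 5 × 10⁴ cells/mL, incubated with or without test compounds at 37 °C, 5% CO₂; after 72 h MTT (5 mg/mL stock) added for 4 h, formazan dissolved in DMSO, OD read at 490 nm. Negative reference 0.1% DMSO, Taxol positive control. IC50 as mean ± S.D. of three independent experiments.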

The test system of a further assay is MGC-803. Nature of the assay: Cytotoxicity against human MGC803 cells after 72 hrs by MTT assay. The following applies: MGC-803, 72 h. In outline: as §1
The subject of another assay is K562. Nature of the assay: Cytotoxicity against human K562 cells after 72 hrs by MTT assay. The following applies: K562, 72 h. The procedure, abridged:
as §1
In general terms: Tetrazolium dyes change colour on reduction, which living cells bring about.

The nature of assay [1]: Cytotoxicity against human CaEs17 cells after 72 hrs by MTT assay. Conditions: CaEs17, 72 h. The procedure, abridged: as §1

For `C=C1C(=O)[C@@]23C(=O)O[C@H]4CCC(C)(C)[C@H]5[C@H](O)OC[C@@]45[C@@H]2CC[C@@H]1[C@H]3OC(=O)c1ccccc1Cl`, the IC50 in the assay with Bel-7402 worked out at 0.85 µM; with MGC-803, 0.8 µM; in the assay on K562, 0.22 µM; in assay [1], 0.6 µM.
On to `C=C1C(=O)[C@@]23C(=O)O[C@H]4CCC(C)(C)[C@H]5[C@H](O)OC[C@@]45[C@@H]2CC[C@@H]1[C@H]3OC(=O)CC`, for which the IC50 in the assay on Bel-7402 worked out at 1.53 µM; with MGC-803, 1.56 µM; in the assay with K562, 1.02 µM; in assay [1] it was 1.21 µM.
Consider `C=C1C(=O)[C@@]23C(=O)O[C@H]4CCC(C)(C)[C@H]5[C@H](O)OC[C@@]45[C@@H]2CC[C@@H]1[C@H]3OC(=O)c1cc(F)c(F)c(F)c1F`, for which the IC50 with Bel-7402 amounted to 0.89 µM; with MGC-803, 1.24 µM; in the assay on K562, 1.04 µM; in assay [1], 1.89 µM.
The compound `CC(=O)O[C@H]1C(=O)[C@@]2(C)[C@H]([C@H](OC(=O)c3ccccc3)[C@]3(O)C[C@H](OC(=O)[C@H](O)[C@@H](NC(=O)c4ccccc4)c4ccccc4)C(C)=C1C3(C)C)[C@]1(OC(C)=O)CO[C@@H]1C[C@@H]2O` [PACLITAXEL] yielded an IC50 in assay [1] of 0.43 µM.
In the assay on MGC-803, `C=C1C(=O)[C@@]23C(=O)O[C@H]4CCC(C)(C)[C@H]5[C@H](O)OC[C@@]45[C@@H]2CC[C@@H]1[C@H]3O` showed an IC50 of 14.2 µM.
For `C=C1C(=O)[C@@]23C(=O)O[C@H]4CCC(C)(C)[C@H]5[C@H](O)OC[C@@]45[C@@H]2CC[C@@H]1[C@H]3OC(=O)c1ccc(OC)cc1`, the IC50 with Bel-7402 came out at 1.79 µM; in the assay with MGC-803, 3.33 µM; in the assay with K562, 0.69 µM; in assay [1], 2.71 µM.
`C=C1C(=O)[C@@]23C(=O)O[C@H]4CCC(C)(C)[C@H]5[C@H](O)OC[C@@]45[C@@H]2CC[C@@H]1[C@H]3OC(C)=O`: the IC50 was 1.97 µM with Bel-7402, 1.99 µM in the assay with MGC-803, 1.11 µM in the assay on K562 and 1.59 µM in assay [1].
Regarding `C=C1C(=O)[C@@]23C(=O)O[C@H]4CCC(C)(C)[C@H]5[C@H](O)OC[C@@]45[C@@H]2CC[C@@H]1[C@H]3OC(=O)c1ccc([N+](=O)[O-])cc1`, the half-inhibitory concentration (IC50) worked out at 1.01 µM with Bel-7402, 0.64 µM with MGC-803, 0.26 µM in the assay on K562 and 0.58 µM in assay [1].
`C=C1C(=O)[C@@]23C(=O)O[C@H]4CCC(C)(C)[C@H]5[C@H](O)OC[C@@]45[C@@H]2CC[C@@H]1[C@H]3OC(=O)c1ccccc1`: the half-maximal inhibitory concentration (IC50) in the assay on Bel-7402 is 1.42 µM; with MGC-803, 0.93 µM; in the assay with K562 it was 0.21 µM; in assay [1] it was 0.54 µM.
Take `C=C1C(=O)[C@@]23C(=O)O[C@H]4CCC(C)(C)[C@H]5[C@H](O)OC[C@@]45[C@@H]2CC[C@@H]1[C@H]3OC(=O)c1ccc(C)cc1`: the IC50 in the assay on Bel-7402 was found to be 1.01 µM; with MGC-803, 0.61 µM; in the assay on K562, 0.14 µM; in assay [1], 0.45 µM.
In the same order, the values of `C=C1C(=O)[C@@]23C(=O)O[C@H]4CCC(C)(C)[C@H]5[C@H](O)OC[C@@]45[C@@H]2CC[C@@H]1[C@H]3OC(=O)c1ccc(C(F)(F)F)cc1` are 1.27 µM, 0.96 µM, 0.37 µM and 0.76 µM.
